# Active and inactive are the calls of the source.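 Rule for the calls: active = IC50 of 10 µM or lower; inactive = IC50 above 10 µM.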
# Molecular target: ADP-ribosylation factor GTPase-activating protein 1 (Rattus norvegicus) (UniProt Q62848)
# Test: IC50 of ARFGAP1-driven ARF1 GTPase inhibition – biochemical, fluorescence polarization, round 000, late-stage follow-up (AID 743243)
# Details: ARFGAP1-stimulated ARF1 GTP hydrolysis, GDP fluorescence polarization
# How it was run: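 Test system – purified His6-tagged rat Arfgap1 GAP domain (residues 1-136) · Doses – triplicate series, top 165 µM · Schedule – 20 min enzyme-compound preincubation, then 120 min GTPase reaction, 25 °C · Signal – FP GDP tracer-antibody displacement, 620/688 nm · Controls – wells without Arfgap1 as full-inhibition reference · Replicates – each compound dose series run in triplicate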
# ADP-ribosylation factor GTPase-activating protein 1 (Rattus norvegicus), sequence (Q62848 1-136 limits assumed): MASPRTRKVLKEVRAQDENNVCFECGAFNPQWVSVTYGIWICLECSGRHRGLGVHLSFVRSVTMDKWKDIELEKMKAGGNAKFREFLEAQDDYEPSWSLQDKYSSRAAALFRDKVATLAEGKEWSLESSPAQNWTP
row,IC50,Compound
1,> 165 µM (inactive),CC(C)CNC(=O)c1ccc2c(c1)C(=O)N(c1ccccc1-c1ccccc1)C2=O
2,inactive,NS(=O)(=O)c1ccc(CCNc2nc3c(-c4cccc(Cl)c4)nnn3c3ccccc23)cc1
3,inactive,NS(=O)(=O)c1ccc(CCNc2nc3c(-c4ccc(Cl)cc4)nnn3c3ccccc23)cc1
4,> 165 µM (inactive),CCOCCCNC(=O)c1ccc2c(c1)C(=O)N(c1ccc(Cn3cncn3)cc1)C2=O
5,> 165 µM (inactive),Fc1cccc(-c2nnn3c2nc(NCCc2ccccc2)c2ccccc23)c1
6,> 165 µM (inactive),Cc1ccc(N2C(=O)c3ccc(C(=O)N4CCN(Cc5ccccc5)CC4)cc3C2=O)cc1
7,> 165 µM (inactive),COc1ccc(CNc2nc3c(-c4cccc(F)c4)nnn3c3cc(Cl)ccc23)cc1
8,> 165 µM (inactive),Fc1cccc(-c2nnn3c2nc(NCCc2ccc(Cl)cc2)c2ccccc23)c1
9,> 165 µM (inactive),CCCOC(=O)c1ccc2c(c1)C(=O)N(c1cccc3ccccc13)C2=O
10,> 165 µM (inactive),COc1ccc(CCNc2nc3c(-c4cccc(F)c4)nnn3c3cc(Cl)ccc23)cc1OC
11,> 165 µM (inactive),O=C(NCc1ccco1)c1ccc2c(c1)C(=O)N(c1ccc(C(=O)c3ccccc3)cc1)C2=O
12,> 165 µM (inactive),O=C(COC(=O)c1ccc2c(c1)C(=O)N(c1ccccc1Cl)C2=O)c1ccc(Br)cc1
13,> 165 µM (inactive),COc1ccccc1N1C(=O)c2ccc(C(=O)OCC(=O)c3ccc(Br)cc3)cc2C1=O
14,> 165 µM (inactive),O=C(COC(=O)c1ccc2c(c1)C(=O)N(c1cc(C(F)(F)F)ccc1Cl)C2=O)c1ccccc1
15,inactive,Cc1cccc(-c2nnn3c2nc(NCCc2ccc(S(N)(=O)=O)cc2)c2ccccc23)c1
16,inactive,Cc1cccc(-c2nnn3c2nc(NCCc2ccc(S(N)(=O)=O)cc2)c2ccc(Cl)cc23)c1
17,> 165 µM (inactive),Cc1ccc(N2C(=O)c3ccc(C(=O)OCC(=O)c4ccccc4)cc3C2=O)c(C)c1
18,> 165 µM (inactive),CC(C)(C)NC(=O)c1ccc2c(c1)C(=O)N(c1ccccc1-c1ccccc1)C2=O
19,> 165 µM (inactive),Cc1ccc(C(=O)COC(=O)c2ccc3c(c2)C(=O)N(c2cccc4ncccc24)C3=O)cc1
20,> 165 µM (inactive),Cc1ccc(N2C(=O)c3ccc(C(=O)OCC(=O)C(C)(C)C)cc3C2=O)cc1
21,> 165 µM (inactive),Cc1ccc(N2C(=O)c3ccc(C(=O)N4c5ccccc5CC4C)cc3C2=O)cc1 (stereo not drawn)
22,> 165 µM (inactive),Cc1ccc(Oc2ccc3c(c2)C(=O)N(c2cccc4ncccc24)C3=O)cc1C
23,inactive,NS(=O)(=O)c1ccc(CCNc2nc3c(-c4cccc(F)c4)nnn3c3ccccc23)cc1
24,6.9 µM,NS(=O)(=O)c1ccc(CCNc2nc3c(-c4cccc(C(F)(F)F)c4)nnn3c3ccccc23)cc1

row,IC50,Compound
1,> 165 µM (inactive),O=C(NCC1CCCO1)c1ccc2c(c1)C(=O)N(c1cccc3ccccc13)C2=O (stereo not drawn)
2,> 165 µM (inactive),Fc1cccc(-c2nnn3c2nc(NCc2ccc4c(c2)OCO4)c2ccccc23)c1
3,> 165 µM (inactive),O=C1c2cc(Cl)c(Cl)cc2C(=O)N1c1cccc2ncccc12
4,> 165 µM (inactive),Cc1cccc(N2C(=O)c3ccc(C(=O)NC4CCCCC4)cc3C2=O)c1C
5,> 165 µM (inactive),COc1ccccc1Oc1ccc2c(c1)C(=O)N(c1cccc3ncccc13)C2=O
6,> 165 µM (inactive),COc1cccc(C(=O)COC(=O)c2ccc3c(c2)C(=O)N(c2cccc(C(F)(F)F)c2)C3=O)c1
7,> 165 µM (inactive),Fc1cccc(-c2nnn3c2nc(NCCc2ccccc2)c2ccc(Cl)cc23)c1
8,> 165 µM (inactive),Cc1ccc(C(=O)COC(=O)c2ccc3c(c2)C(=O)N(c2cccc4ccccc24)C3=O)cc1
9,> 165 µM (inactive),O=C(NC1CCCCC1)c1ccc2c(c1)C(=O)N(c1ccccc1-c1ccccc1)C2=O
10,> 165 µM (inactive),O=C(COC(=O)c1ccc2c(c1)C(=O)N(c1cccc(Cl)c1Cl)C2=O)c1ccccc1
11,> 165 µM (inactive),O=C(OCC(=O)c1cccs1)c1ccc2c(c1)C(=O)N(c1cccc3ccccc13)C2=O
12,2.13 µM,O=C(COC(=O)c1ccc2c(c1)C(=O)N(c1cccc3ncccc13)C2=O)c1ccc(Cl)cc1
13,> 165 µM (inactive),O=C(NCCc1nc2ccccc2[nH]1)c1ccc2c(c1)C(=O)N(c1ccc(F)cc1)C2=O
14,> 165 µM (inactive),Cc1ccc(CNc2nc3c(-c4cccc(F)c4)nnn3c3cc(Cl)ccc23)cc1
15,> 165 µM (inactive),O=C(NCC1CCCO1)c1ccc2c(c1)C(=O)N(c1ccccc1-c1ccccc1)C2=O (stereo not drawn)
16,> 165 µM (inactive),Cc1cccc(Oc2ccc(N3C(=O)c4ccc(C(=O)OCC(=O)Nc5cccc(C)c5C)cc4C3=O)cc2)c1
17,> 165 µM (inactive),CC(CNc1nc2c(-c3cccc(F)c3)nnn2c2ccccc12)c1ccccc1 (stereo not drawn)
18,inactive,O=C1c2ccc(Oc3ccc(Br)cc3)cc2C(=O)N1c1cccc2ncccc12
19,> 165 µM (inactive),O=C(COC(=O)c1ccc2c(c1)C(=O)N(c1cccc(C(F)(F)F)c1)C2=O)c1ccc(Cl)cc1
20,> 165 µM (inactive),COc1cccc(C(=O)COC(=O)c2ccc3c(c2)C(=O)N(c2ccc(F)cc2)C3=O)c1
21,> 165 µM (inactive),O=C1c2ccccc2C(=O)N1c1cccc2ncccc12
22,> 165 µM (inactive),Cc1ccc(C(=O)C(C)OC(=O)c2ccc3c(c2)C(=O)N(c2cccc(Cl)c2Cl)C3=O)cc1 (stereo not drawn)
23,inactive,COc1ccc(CNc2nc3c(-c4cccc(F)c4)nnn3c3ccccc23)cc1
24,> 165 µM (inactive),O=C(COC(=O)c1ccc2c(c1)C(=O)N(c1cccc(Cl)c1Cl)C2=O)c1ccc(F)cc1
